# Data as given in ChEMBL document CHEMBL1153373, “Effect of ring size on conformation and biological activity of cyclic cationic antimicrobial peptides” (J Med Chem, 2009).
# Square brackets hold non-standard residues; d marks the D form. Peptide text beside a SMILES is read from it.
# Legend:
# Enterobacter cloacae = experiment: Antimicrobial activity against Enterobacter cloacae after 24 hrs by standard microtiter dilution method; format: functional
# Cryptococcus neoformans = experiment: Antimicrobial activity against Cryptococcus neoformans after 24 hrs by standard microtiter dilution method; format: functional
# How it was run: (§1)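 Fungal MICs were determined by standard microtitre dilution, taken as the lowest peptide concentration inhibiting growth after 24 h incubation at 37 °C.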
# Klebsiella pneumoniae = experiment: Antimicrobial activity against Klebsiella pneumoniae after 24 hrs by standard microtiter dilution method; format: functional
# Serratia marcescens = experiment: Antimicrobial activity against Serratia marcescens after 24 hrs by standard microtiter dilution method; format: functional
# [1] = tested on: Staphylococcus epidermidis; experiment: Antimicrobial activity against Staphylococcus epidermidis after 24 hrs by standard microtiter dilution method; format: functional
# Streptococcus pneumoniae = experiment: Antimicrobial activity against Streptococcus pneumoniae after 24 hrs by standard microtiter dilution method; format: functional
# [2] = tested on: Acinetobacter calcoaceticus; experiment: Antimicrobial activity against Acinetobacter calcoaceticus after 24 hrs by standard microtiter dilution method; format: functional
# Streptococcus pyogenes = experiment: Antimicrobial activity against Streptococcus pyogenes after 24 hrs by standard microtiter dilution method; format: functional
# Enterococcus faecalis = experiment: Antimicrobial activity against Enterococcus faecalis after 24 hrs by standard microtiter dilution method; format: functional
# Staphylococcus aureus = experiment: Antimicrobial activity against Staphylococcus aureus after 24 hrs by standard microtiter dilution method; format: functional
# [3] = tested on: Stenotrophomonas maltophilia; experiment: Antimicrobial activity against Stenotrophomonas maltophilia after 24 hrs by standard microtiter dilution method; format: functional
# [4] = Therapeutic index, ratio of hemolytic activity in human RBC to MIC for Enterobacter cloacae; conditions: human red blood cells (RBC), read-out: TI
# Escherichia coli = experiment: Antimicrobial activity against Escherichia coli after 24 hrs by standard microtiter dilution method; format: functional
# Corynebacterium jeikeium = experiment: Antimicrobial activity against Corynebacterium jeikeium after 24 hrs by standard microtiter dilution method; format: functional
# Candida albicans = experiment: Antimicrobial activity against Candida albicans after 24 hrs by standard microtiter dilution method; format: functional; how it was run: as §1
# Streptococcus mitis = experiment: Antimicrobial activity against Streptococcus mitis after 24 hrs by standard microtiter dilution method; format: functional
# Pseudomonas aeruginosa = experiment: Antimicrobial activity against Pseudomonas aeruginosa after 24 hrs by standard microtiter dilution method; format: functional
# [5] = Therapeutic index, ratio of hemolytic activity in human RBC to MIC for Streptococcus pneumoniae; conditions: human red blood cells (RBC), read-out: TI
# [6] = Therapeutic index, ratio of hemolytic activity in human RBC to MIC for Acinetobacter calcoaceticus; conditions: human red blood cells (RBC), read-out: TI
# [7] = Therapeutic index, ratio of hemolytic activity in human RBC to MIC for Candida albicans; conditions: human red blood cells (RBC), read-out: TI
# [8] = Therapeutic index, ratio of hemolytic activity in human RBC to MIC for Staphylococcus epidermidis; conditions: human red blood cells (RBC), read-out: TI
MIC (Enterobacter cloacae) [µg/mL],MIC (Cryptococcus neoformans) [µg/mL],MIC (Klebsiella pneumoniae) [µg/mL],MIC (Serratia marcescens) [µg/mL],MIC [1] [µg/mL],MIC (Streptococcus pneumoniae) [µg/mL],MIC [2] [µg/mL],MIC (Streptococcus pyogenes) [µg/mL],MIC (Enterococcus faecalis) [µg/mL],MIC (Staphylococcus aureus) [µg/mL],MIC [3] [µg/mL],MIC (Escherichia coli) [µg/mL],MIC (Corynebacterium jeikeium) [µg/mL],MIC (Candida albicans) [µg/mL],MIC (Streptococcus mitis) [µg/mL],Structure (SMILES),other results
256,16,64,256,64,16,16,2,64,64,128,–,–,–,–,CC(C)C[C@@H]1NC(=O)[C@H](CCCCN)NC(=O)[C@H](C(C)C)NC(=O)[C@@H]2CCCN2C(=O)[C@@H](Cc2ccc(O)cc2)NC(=O)[C@H](CC(C)C)NC(=O)[C@H](CCCCN)NC(=O)[C@H](C(C)C)NC(=O)[C@H](CCCCN)NC(=O)[C@@H]2CCCN2C(=O)[C@@H](Cc2ccc(O)cc2)NC(=O)[C@H](CCCCN)NC1=O (cyclo(KLK[dY]PKVKL[dY]PV)),–
–,–,–,–,–,–,–,–,–,–,–,–,–,–,–,CC(C)C[C@@H]1NC(=O)[C@H](CCCCN)NC(=O)[C@H](C(C)C)NC(=O)[C@@H]2CCCN2C(=O)[C@@H](Cc2ccc(O)cc2)NC(=O)[C@H](CC(C)C)NC(=O)[C@H](CCCCN)NC(=O)[C@H](C(C)C)NC(=O)[C@H](CCCCN)NC(=O)[C@H](CC(C)C)NC(=O)[C@H](CCCCN)NC(=O)[C@@H]2CCCN2C(=O)[C@@H](Cc2ccc(O)cc2)NC(=O)[C@H](C(C)C)NC(=O)[C@H](CCCCN)NC1=O (cyclo(VKLKV[dY]PKLKVKL[dY]P)) [listing 1 of 2 here],selectivity ratio [4]: 2
256,–,32,256,–,2,8,–,–,16,–,64,2,–,–,CC(C)C[C@@H]1NC(=O)[C@H](CCCCN)NC(=O)[C@H](C(C)C)NC(=O)[C@@H]2CCCN2C(=O)[C@@H](Cc2ccc(O)cc2)NC(=O)[C@H](CC(C)C)NC(=O)[C@H](CCCCN)NC(=O)[C@H](C(C)C)NC(=O)[C@H](CCCCN)NC(=O)[C@@H]2CCCN2C(=O)[C@@H](Cc2ccc(O)cc2)NC1=O,–
64,64,–,–,2,1,2,–,4,–,–,4,–,64,–,CC(C)C[C@@H]1NC(=O)[C@H](CCCCN)NC(=O)[C@H](C(C)C)NC(=O)[C@@H]2CCCN2C(=O)[C@@H](Cc2ccc(O)cc2)NC(=O)[C@H](CC(C)C)NC(=O)[C@H](CCCCN)NC(=O)[C@H](C(C)C)NC(=O)[C@H](CCCCN)NC(=O)[C@H](CC(C)C)NC(=O)[C@H](CCCCN)NC(=O)[C@@H]2CCCN2C(=O)[C@@H](Cc2ccc(O)cc2)NC(=O)[C@H](CCCCN)NC(=O)[C@H](C(C)C)NC(=O)[C@H](CCCCN)NC1=O (cyclo(VKLKVK[dY]PKLKVKL[dY]P)),–
256,–,–,256,4,0.5,4,0.5,4,4,32,64,4,32,1,CC(C)C[C@@H]1NC(=O)[C@H](CCCCN)NC(=O)[C@H](C(C)C)NC(=O)[C@@H]2CCCN2C(=O)[C@@H](Cc2ccc(O)cc2)NC(=O)[C@H](CC(C)C)NC(=O)[C@H](CCCCN)NC(=O)[C@H](C(C)C)NC(=O)[C@H](CCCCN)NC(=O)[C@H](CC(C)C)NC(=O)[C@@H]2CCCN2C(=O)[C@@H](Cc2ccc(O)cc2)NC(=O)[C@H](C(C)C)NC1=O,MIC (Pseudomonas aeruginosa): 256 µg/mL
256,32,64,–,–,8,8,–,32,64,64,64,2,–,–,CC(C)C[C@@H]1NC(=O)[C@H](CCCCN)NC(=O)[C@H](C(C)C)NC(=O)[C@@H]2CCCN2C(=O)[C@@H](Cc2ccc(O)cc2)NC(=O)[C@H](CC(C)C)NC(=O)[C@H](CCCCN)NC(=O)[C@H](C(C)C)NC(=O)[C@@H]2CCCN2C(=O)[C@@H](Cc2ccc(O)cc2)NC(=O)[C@H](CCCCN)NC1=O (cyclo(VKLK[dY]PVKL[dY]P)) [listing 1 of 2 here],MIC (Pseudomonas aeruginosa): 256 µg/mL
256,–,8,256,16,–,–,–,4,32,8,16,1,–,4,CC(C)C[C@@H]1NC(=O)[C@H](CCCCN)NC(=O)[C@@H]2CCCN2C(=O)[C@@H](Cc2ccc(O)cc2)NC(=O)[C@H](CCCCN)NC(=O)[C@H](C(C)C)NC(=O)[C@H](CC(C)C)NC(=O)[C@H](CCCCN)NC(=O)[C@H](C(C)C)NC(=O)[C@@H]2CCCN2C(=O)[C@@H](Cc2ccc(O)cc2)NC(=O)[C@H](CC(C)C)NC(=O)[C@H](CCCCN)NC(=O)[C@H](C(C)C)NC(=O)[C@H](CCCCN)NC1=O (cyclo(VKLVK[dY]PKLKVKL[dY]P)),–
–,–,–,–,–,–,–,–,–,–,–,–,–,–,–,CC(C)C[C@@H]1NC(=O)[C@H](CCCCN)NC(=O)[C@H](C(C)C)NC(=O)[C@@H]2CCCN2C(=O)[C@@H](Cc2ccc(O)cc2)NC(=O)[C@H](CC(C)C)NC(=O)[C@H](CCCCN)NC(=O)[C@H](C(C)C)NC(=O)[C@@H]2CCCN2C(=O)[C@@H](Cc2ccc(O)cc2)NC(=O)[C@H](CCCCN)NC1=O (cyclo(VKLK[dY]PVKL[dY]P)) [listing 2 of 2 here],selectivity ratio [5]: 255; selectivity ratio [6]: 255; selectivity ratio [7]: 16; selectivity ratio [8]: 128
–,–,8,–,–,–,–,–,4,4,–,16,2,–,0.5,CC(C)C[C@@H]1NC(=O)[C@H](CCCCN)NC(=O)[C@H](C(C)C)NC(=O)[C@@H]2CCCN2C(=O)[C@@H](Cc2ccc(O)cc2)NC(=O)[C@H](CC(C)C)NC(=O)[C@H](CCCCN)NC(=O)[C@H](C(C)C)NC(=O)[C@H](CCCCN)NC(=O)[C@H](CC(C)C)NC(=O)[C@@H]2CCCN2C(=O)[C@@H](Cc2ccc(O)cc2)NC(=O)[C@H](CCCCN)NC1=O (cyclo(VKLK[dY]PLKVKL[dY]P)),–
128,–,–,–,2,0.5,2,0.5,8,–,16,–,–,16,–,CC(C)C[C@@H]1NC(=O)[C@H](CCCCN)NC(=O)[C@H](C(C)C)NC(=O)[C@H](CCCCN)NC(=O)[C@H](CC(C)C)NC(=O)[C@@H]2CCCN2C(=O)[C@@H](Cc2ccc(O)cc2)NC(=O)[C@H](C(C)C)NC(=O)[C@H](CCCCN)NC(=O)[C@H](CCCCN)NC(=O)[C@H](C(C)C)NC(=O)[C@@H]2CCCN2C(=O)[C@@H](Cc2ccc(O)cc2)NC1=O (cyclo(KKV[dY]PLKVKL[dY]PV)),–
256,128,256,256,256,256,–,–,256,256,256,–,–,256,64,CC(C)C[C@@H]1NC(=O)[C@H](CCCCN)NC(=O)[C@H](C(C)C)NC(=O)[C@H](CCCCN)NC(=O)[C@@H]2CCCN2C(=O)[C@@H](Cc2ccc(O)cc2)NC(=O)[C@H](CCCCN)NC(=O)[C@H](CCCCN)NC(=O)[C@H](C(C)C)NC(=O)[C@@H]2CCCN2C(=O)[C@@H](Cc2ccc(O)cc2)NC1=O (cyclo(VKK[dY]PKVKL[dY]P)),MIC (Pseudomonas aeruginosa): 256 µg/mL
–,64,8,256,–,–,2,–,8,64,–,–,8,64,8,CC(C)C[C@@H]1NC(=O)[C@H](CCCCN)NC(=O)[C@H](C(C)C)NC(=O)[C@@H]2CCCN2C(=O)[C@@H](Cc2ccc(O)cc2)NC(=O)[C@H](CC(C)C)NC(=O)[C@H](CCCCN)NC(=O)[C@H](C(C)C)NC(=O)[C@H](CCCCN)NC(=O)[C@H](CC(C)C)NC(=O)[C@H](CCCCN)NC(=O)[C@@H]2CCCN2C(=O)[C@@H](Cc2ccc(O)cc2)NC(=O)[C@H](CCCCN)NC(=O)[C@H](CCCCN)NC1=O (cyclo(VKLKK[dY]PKLKVKL[dY]P)),–
–,1,8,–,–,0.5,2,0.5,2,2,4,–,2,–,0.5,CC(C)C[C@@H]1NC(=O)[C@H](CCCCN)NC(=O)[C@H](C(C)C)NC(=O)[C@@H]2CCCN2C(=O)[C@@H](Cc2ccc(O)cc2)NC(=O)[C@H](CC(C)C)NC(=O)[C@H](CCCCN)NC(=O)[C@H](C(C)C)NC(=O)[C@H](CCCCN)NC(=O)[C@H](CC(C)C)NC(=O)[C@H](CCCCN)NC(=O)[C@@H]2CCCN2C(=O)[C@@H](Cc2ccc(O)cc2)NC(=O)[C@H](C(C)C)NC(=O)[C@H](CCCCN)NC1=O (cyclo(VKLKV[dY]PKLKVKL[dY]P)) [listing 2 of 2 here],–
